Reference: ChEMBL document CHEMBL2311333, “Synthesis and antimycobacterial evaluation of pyrazinamide derivatives with benzylamino substitution” (Bioorg Med Chem Lett, 2013)

Key:
[1] = Lipophilicity, log K of the compound in methanol-water mixture by HPLC analysis; type: physicochemical
Mycobacterium kansasii = assay: Antimycobacterial activity against Mycobacterium kansasii CNCTC My 235/80 after 10 to 14 days by microdilution panel method; type: functional
Summary of the method: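 Microdilution panel method. Strain obtained from Czech National Collection of Type Cultures (CNCTC My 235/80). MIC in μg/mL read visually as the lowest compound concentration that inhibited mycobacterial growth.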

[2] = test system: Mycobacterium tuberculosis; assay: Antimycobacterial activity against Mycobacterium tuberculosis H37Rv CNCTC My 331/88 after 10 to 14 days by microdilution panel method; type: functional
Summary of the method: (§1)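 Whole-cell microdilution panel assay on strains from the Czech National Collection of Type Cultures (M. tuberculosis H37Rv My 331/88, M. avium ssp. avium Chester My 80/72, M. avium My 152/73). MIC (μg/mL) was read visually as the lowest concentration of compound that inhibited mycobacterial growth.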

HepG2 = assay: Cytotoxicity against human HepG2 cells; type: cell-based
Mycobacterium avium [3] = assay: Antimycobacterial activity against Mycobacterium avium CNCTC My 152/73 after 10 to 14 days by microdilution panel method; type: functional; summary of the method: as §1
Mycobacterium avium [4] = assay: Antimycobacterial activity against Mycobacterium avium CNCTC My 80/72 after 10 to 14 days by microdilution panel method; type: functional; summary of the method: as §1
[5] = Selectivity index, ratio of IC50 for human HepG2 cells to MIC for Mycobacterium tuberculosis H37Rv CNCTC My 331/88; type: functional
Summary of the method: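 Cytotoxicity was measured as the decrease in viability of human liver Hep G2 cells, read colorimetrically by tetrazolium salt reduction over a dilution series. IC50 was taken from this readout, and SI was calculated as the Hep G2 IC50 divided by the M. tuberculosis H37Rv MIC from the microdilution panel assay.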

[6] = test system: Mycobacterium tuberculosis; assay: Ratio of pyrazinamide MIC to compound MIC for Mycobacterium tuberculosis H37Rv CNCTC My 331/88; type: functional

| SMILES | log K [1] | MIC (Mycobacterium kansasii) | MIC [2] | IC50 (HepG2) | MIC (Mycobacterium avium [3]) | MIC (Mycobacterium avium [4]) | Selectivity Index [5] | Ratio [6] |
| --- | --- | --- | --- | --- | --- | --- | --- | --- |
| COc1ccc(CNc2nc(C#N)cnc2C#N)cc1 | 0.3259 | 99 µM | 188 µM | 95.9 µM | > 100 µg/mL | > 100 µg/mL | 0.5 | – |
| N#Cc1cnc(C(N)=O)c(NCc2ccccc2)n1 | 0.326 | > 100 µg/mL | > 100 µg/mL | – | > 100 µg/mL | > 100 µg/mL | – | – |
| Cc1ccc(CNc2nc(C#N)cnc2C(N)=O)cc1 | 0.5533 | > 100 µg/mL | 47 µM | 54.6 µM | > 100 µg/mL | > 100 µg/mL | 1.2 | – |
| COc1ccc(CNc2nc(C#N)cnc2C(N)=O)cc1 | 0.3074 | > 100 µg/mL | > 100 µg/mL | – | > 100 µg/mL | > 100 µg/mL | – | – |
| N#Cc1cnc(C(N)=O)c(NCc2ccc(N)cc2)n1 | -0.2005 | > 100 µg/mL | 47 µM | > 1000 µM | > 100 µg/mL | > 100 µg/mL | >21.3 | – |
| N#Cc1cnc(C(N)=O)c(NCc2cccc(Cl)c2)n1 | 0.5141 | > 100 µg/mL | > 100 µg/mL | – | > 100 µg/mL | > 100 µg/mL | – | – |
| N#Cc1cnc(C(N)=O)c(NCc2ccc(Cl)cc2)n1 | 0.5421 | > 100 µg/mL | > 100 µg/mL | – | > 100 µg/mL | > 100 µg/mL | – | – |
| N#Cc1cnc(C(N)=O)c(NCc2ccc(Cl)c(Cl)c2)n1 | 0.7353 | > 100 µg/mL | > 100 µg/mL | – | > 100 µg/mL | > 100 µg/mL | – | – |
| N#Cc1cnc(C(N)=O)c(NCc2cccc([N+](=O)[O-])c2)n1 | 0.1331 | > 100 µg/mL | 84 µM | 457 µM | > 100 µg/mL | > 100 µg/mL | 5.4 | – |
| N#Cc1cnc(C(N)=O)c(NCc2cccc(C(F)(F)F)c2)n1 | 0.5104 | > 100 µg/mL | 78 µM | 27.8 µM | > 100 µg/mL | > 100 µg/mL | 0.4 | – |
| N#Cc1cnc(C#N)c(NCc2ccccc2)n1 | 0.335 | 106 µM | 53 µM | 60.8 µM | 53 µM | 106 µM | 1.1 | – |
| Cc1ccc(CNc2nc(C#N)cnc2C#N)cc1 | 0.5598 | > 100 µg/mL | 25 µM | 70.8 µM | > 100 µg/mL | > 100 µg/mL | 2.8 | 2 |
| N#Cc1cnc(C#N)c(NCc2ccc(N)cc2)n1 | -0.1621 | > 100 µg/mL | 100 µM | 549 µM | > 100 µg/mL | > 100 µg/mL | 5.5 | – |
| N#Cc1cnc(C#N)c(NCc2cccc(Cl)c2)n1 | 0.5456 | 46 µM | 46 µM | 40 µM | > 100 µg/mL | > 100 µg/mL | 0.9 | – |
| N#Cc1cnc(C#N)c(NCc2ccc(Cl)cc2)n1 | 0.5735 | 46 µM | 93 µM | 35.5 µM | > 100 µg/mL | > 100 µg/mL | 0.4 | – |
| N#Cc1cnc(C#N)c(NCc2ccc(Cl)c(Cl)c2)n1 | 0.783 | > 100 µg/mL | > 100 µg/mL | – | > 100 µg/mL | > 100 µg/mL | – | – |
| N#Cc1cnc(C#N)c(NCc2cccc([N+](=O)[O-])c2)n1 | 0.2049 | > 100 µg/mL | > 100 µg/mL | – | > 100 µg/mL | > 100 µg/mL | – | – |
| N#Cc1cnc(C#N)c(NCc2cccc(C(F)(F)F)c2)n1 | 0.5615 | > 100 µg/mL | > 100 µg/mL | – | > 100 µg/mL | > 100 µg/mL | – | – |
| Cc1ccccc1CNc1nc(C#N)cnc1C#N | 0.5043 | > 100 µg/mL | > 100 µg/mL | – | > 100 µg/mL | > 100 µg/mL | – | – |
| NNC(=O)c1ccncc1 [ISONIAZID] | – | 91 µM | 11 µM | – | 23 µM | 46 µM | – | – |
| NC(=O)c1cnccn1 [PYRAZINAMIDE] | – | > 100 µg/mL | 51 µM | – | > 100 µg/mL | > 100 µg/mL | 775 | – |
